From PubChem BioAssay
The list is not random: actives were taken first. Their share in the collection is about 2.1%.
STEP inh – inhibitors of human striatal-enriched phosphatase STEP | recombinant STEP, OMFP fluorogenic substrate, fluorescence | 360,000 tested, 0.25% active | inhibition, % at 20 µM | AID 588621 | P54829;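 active = inhibition at 20 µM, scaled per plate between control wells, above about 37%, limit read from the data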
Target sequence (P54829 whole entry, looked up): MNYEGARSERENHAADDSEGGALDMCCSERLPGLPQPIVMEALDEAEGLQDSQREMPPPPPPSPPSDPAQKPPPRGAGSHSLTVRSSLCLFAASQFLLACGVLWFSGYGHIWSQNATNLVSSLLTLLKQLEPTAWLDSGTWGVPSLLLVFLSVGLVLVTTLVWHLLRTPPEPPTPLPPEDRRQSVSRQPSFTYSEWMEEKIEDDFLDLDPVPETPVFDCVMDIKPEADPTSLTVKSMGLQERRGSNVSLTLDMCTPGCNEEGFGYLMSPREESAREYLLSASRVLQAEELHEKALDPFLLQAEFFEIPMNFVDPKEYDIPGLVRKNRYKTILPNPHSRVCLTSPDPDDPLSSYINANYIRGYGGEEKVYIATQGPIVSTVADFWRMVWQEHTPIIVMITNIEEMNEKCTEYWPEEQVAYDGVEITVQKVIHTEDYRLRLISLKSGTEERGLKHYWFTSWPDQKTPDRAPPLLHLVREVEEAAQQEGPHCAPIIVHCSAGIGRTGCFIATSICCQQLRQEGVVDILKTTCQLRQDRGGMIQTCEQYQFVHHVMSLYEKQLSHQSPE
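Measure: Control-normalized % inhibition with plate pattern correction | Test system: STEP phosphatase, cell-free reaction | Medium: pH 6.0 Bis-Tris with DTT and Tween 20 | Technique: Fluorescence, 480/540 nm | Times: Reaction 20 min, ambient temperature | Doses: Single compound dose of 20 µM, 1% DMSO final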
Scp1 inh – blocks human Scp-1 phosphatase activity. AID 493091. 340,000 tested, 0.88% active. Q9GZU7. inhibition, % at 20 µM. Recombinant Scp1, phosphopeptide, malachite green phosphate absorbance;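 active = inhibition above about 50% at 20 µM, limit read from the data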
Target sequence (Q9GZU7 76-261 limits assumed): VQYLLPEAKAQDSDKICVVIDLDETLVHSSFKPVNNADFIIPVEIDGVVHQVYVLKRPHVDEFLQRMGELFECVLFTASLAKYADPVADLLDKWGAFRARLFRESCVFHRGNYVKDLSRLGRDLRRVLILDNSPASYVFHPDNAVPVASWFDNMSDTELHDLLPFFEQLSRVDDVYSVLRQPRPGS
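Test system – truncated SCP-1 phosphatase (76-261aa) · Reagent – Phosphorylated 17-residue peptide substrate · Incubation – 45 min room-temperature reaction, 5 min colour, 30 min stabiliser · Detection – colorimetric phosphate reagent with accelerator and stabiliser, absorbance at 630 nm · Measure – % inhibition at 20 µM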
GRK2 aptamer HTS – inhibitors of human GRK2 displacing RNA aptamer | P25098 | bead flow cytometry, FAM-aptamer displacement from GRK2 | inhibition of aptamer binding, % at 10 µM | 330,000 tested, 0.59% active | AID 488847;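 active = inhibition of aptamer binding above 40%, roughly 3 SD of noise, on plates passing a quality check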;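 note: median bead fluorescence of bound FAM aptamer so fluorescent compounds give negative values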
DNMT1 inh – blocks human DNA methyltransferase DNMT1; inhibition (reported as % activation of signal), % at 10 µM; 360,000 tested, 0.83% active; DNMT1 molecular beacon, Hinp1I cleavage, fluorescence; AID 588458; in the data active = inhibition above about 50%
SUMO1-SIM PPI – SUMO1-SIM interaction modulation | P63165 | SUMO1 binding to a labelled peptide, TR-FRET, 1 h | inhibition, % at 20 µM | 360,000 tested, 0.33% active | AID 602429; in the data active = inhibition above about 37%
LMPTP block – blocks human LMPTP phosphatase | 360,000 tested, 0.22% active | AID 651560 | recombinant LMPTP-A, OMFP fluorogenic substrate, fluorescence intensity | P24666 | inhibition, % at 20 µM;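 active = compounds that cut the enzyme signal by at least half of the control window in the single-dose screen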
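material = LMPTP-A | quantity = 0.625 nM enzyme | reagent = OMFP substrate, 400 µM final | buffer or medium = Bis-Tris pH 6.0, DTT, detergent | detection = endpoint fluorescence intensity from OMFP dephosphorylation | dosing = single 20 µM dose | read-out basis = % inhibition relative to no-enzyme and uninhibited control wells | control set = no-enzyme and uninhibited controls | timing = 50 min at room temperature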
Scp-1 conf – Scp-1 (human) inhibition, single-dose confirmed | shares compounds with Scp1 inh | recombinant SCP-1 catalytic domain, phosphate release, malachite green absorbance | inhibition, % at 20 µM | 2,500 tested, 61% active | AID 540281
Scp-1 MG ctr – interferes with malachite green readout, flagging false Scp-1 hits. Colorimetric interference counterscreen, malachite green absorbance 630 nm. apparent inhibition (interference), % at 20 µM. 2,500 tested, under 10 active. AID 540313. shares compounds with Scp1 inh;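 note: compounds added after enzyme reaction finished so only phosphate colour detection is probed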
Scp-1 Tm shift – binds human Scp-1, shifting its melting temperature; shares compounds with Scp1 inh; Recombinant SCP1, Sypro Orange thermal shift Tm; thermal shift relative to vanadate control, % at 40 µM; 1,500 tested, 25% active; AID 540329;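 active = substances whose mean melting-temperature shift, as a percentage of the reference inhibitor's shift, reaches about 5.3%, limit read from the data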
DNMT1 inh conf – confirmation of human DNMT1 inhibitors | shares compounds with DNMT1 inh | DNMT1 molecular beacon HinP1I cleavage, fluorescence | inhibition, % at 10 µM | 2,300 tested, 8% active | AID 602385;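 active = average inhibition of at least 30% in the single-concentration confirmation test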
Beacon interf – beacon fluorescence artifact counter-screen; shares compounds with DNMT1 inh; DNMT1 molecular beacon spectral interference counterscreen, fluorescence 485/520; activation (fluorescence interference), % at 10 µM; 2,300 tested, 1% active;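 active = activation of at least 30% at 10 µM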;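 note: DNMT1 catalytic domain with a HinP1I cleavage step and a FAM/dabcyl DNA beacon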
A number is an active result.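 Rule for the calls, unless noted: active = inhibition of at least 30% at 20 µM; inactive = the rest.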

Cc1ccc(S(=O)(=O)N(CC(=O)N/N=C/c2ccco2)Cc2ccccc2)cc1 was read as STEP inh inactive, Scp1 inh inactive, GRK2 aptamer HTS inactive, DNMT1 inh inactive, SUMO1-SIM PPI inactive and LMPTP block inactive.
For CCOC(=O)N1CCN(C(=O)C2CC(c3ccccc3OC)=NO2)CC1 (stereo not drawn) the results were STEP inh inactive, Scp1 inh inactive, GRK2 aptamer HTS inactive, DNMT1 inh inactive, SUMO1-SIM PPI inactive and LMPTP block inactive.
`O=C(COC(=O)c1cncc(Br)c1)NCc1ccco1` gave STEP inh inactive, Scp1 inh 88, GRK2 aptamer HTS inactive, DNMT1 inh 102, SUMO1-SIM PPI 63, LMPTP block inactive, Scp-1 conf 54, Scp-1 MG ctr inactive, Scp-1 Tm shift inactive, DNMT1 inh conf inactive and Beacon interf inactive.
For O=C1CCCC(O)=C1N=Nc1ccc2c(c1)OCO2 the results were STEP inh inactive, Scp1 inh inactive, GRK2 aptamer HTS inactive, DNMT1 inh inactive, SUMO1-SIM PPI inactive and LMPTP block inactive.
For O=C(CN1CCCC1)Nc1c(Cl)cccc1Cl the results were STEP inh inactive, Scp1 inh inactive, GRK2 aptamer HTS inactive, DNMT1 inh inactive, SUMO1-SIM PPI inactive and LMPTP block inactive.
Screening Cc1ccc(/C=c2\sc3nc(-c4ccccc4Br)nn3c2=O)o1 returned STEP inh inactive, Scp1 inh 92, GRK2 aptamer HTS inactive, DNMT1 inh 104, SUMO1-SIM PPI inactive, LMPTP block inactive, Scp-1 conf 61, Scp-1 MG ctr inactive, Scp-1 Tm shift 9.2, DNMT1 inh conf inactive and Beacon interf inactive.
Cc1nn(C)cc1S(=O)(=O)N1CCN(Cc2cccc(Cl)c2)CC1 was read as STEP inh inactive, Scp1 inh inactive, GRK2 aptamer HTS inactive, DNMT1 inh inactive, SUMO1-SIM PPI inactive and LMPTP block inactive.
`COCCCNC(=O)/C(C#N)=C/c1ccc(OCC(=O)O)c(OC)c1` gave STEP inh inactive, Scp1 inh 57, GRK2 aptamer HTS 44, DNMT1 inh 89, SUMO1-SIM PPI inactive, LMPTP block inactive, Scp-1 conf 60, Scp-1 MG ctr inactive, Scp-1 Tm shift 7.5, DNMT1 inh conf inactive and Beacon interf inactive.
For CS(=O)(=O)N(CC(=O)NC1CCCC1)C1CCCCC1 the results were STEP inh inactive, Scp1 inh inactive, GRK2 aptamer HTS inactive, DNMT1 inh inactive, SUMO1-SIM PPI inactive and LMPTP block inactive.
COc1ccccc1NC(=O)COC(=O)c1cc2c(s1)CCC2 was read as STEP inh inactive, Scp1 inh 66, DNMT1 inh 94, SUMO1-SIM PPI inactive, LMPTP block inactive, Scp-1 conf 73, Scp-1 MG ctr inactive, Scp-1 Tm shift inactive, DNMT1 inh conf inactive and Beacon interf inactive.
For O=C1CCCC(O)=C1Sc1ccccc1C(=O)O the results were STEP inh inactive, Scp1 inh 57, GRK2 aptamer HTS inactive, DNMT1 inh 67, SUMO1-SIM PPI inactive, LMPTP block inactive, Scp-1 conf 37, Scp-1 MG ctr inactive, Scp-1 Tm shift inactive, DNMT1 inh conf inactive and Beacon interf inactive.
`CC[N+](CC)(CC)CCCCOc1ccc2c(c1)C(=O)c1cc(OCCCC[N+](CC)(CC)CC)ccc1-2` gave STEP inh inactive, Scp1 inh 99, GRK2 aptamer HTS inactive, DNMT1 inh 50, SUMO1-SIM PPI inactive, LMPTP block inactive, Scp-1 conf inactive, Scp-1 MG ctr inactive, DNMT1 inh conf inactive and Beacon interf inactive.
`Cc1cccc(NC(=O)CNC(=O)c2cccc(-n3cccc3)c2)c1C` gave STEP inh inactive, Scp1 inh 73, GRK2 aptamer HTS 50, DNMT1 inh 87, SUMO1-SIM PPI inactive, LMPTP block inactive, Scp-1 conf 75, Scp-1 MG ctr inactive, Scp-1 Tm shift inactive, DNMT1 inh conf inactive and Beacon interf inactive.
For O=C(NCc1n[nH]c(=O)c2ccccc12)C1CC(=O)N(c2ccccc2)C1 (stereo not drawn) the results were STEP inh inactive, Scp1 inh inactive, GRK2 aptamer HTS inactive, DNMT1 inh inactive, SUMO1-SIM PPI inactive and LMPTP block inactive.
Screening COc1cc(NC(=O)c2noc3c2CCC3)c(OC)cc1Cl returned STEP inh inactive, Scp1 inh 72, GRK2 aptamer HTS inactive, DNMT1 inh 101, SUMO1-SIM PPI inactive, LMPTP block inactive, Scp-1 conf 70, Scp-1 MG ctr inactive, Scp-1 Tm shift inactive, DNMT1 inh conf inactive and Beacon interf inactive.
`COc1ccc(S(=O)(=O)Nc2c(NC3CCCCC3)c3ccccc3oc2=O)cc1` gave STEP inh inactive, Scp1 inh inactive, GRK2 aptamer HTS inactive, DNMT1 inh inactive, SUMO1-SIM PPI inactive and LMPTP block inactive.
For CC1=NNC(=O)C1CCC(=O)N/N=C(\C)c1ccccc1 (stereo not drawn) the results were STEP inh inactive, Scp1 inh inactive, GRK2 aptamer HTS inactive, DNMT1 inh inactive, SUMO1-SIM PPI inactive, LMPTP block inactive, Scp-1 conf inactive and Scp-1 MG ctr inactive.
`Cc1ccc(NC(=O)CN(C)C(=O)c2cc(-c3ccco3)nc3ccccc23)cc1` gave STEP inh inactive, Scp1 inh 76, GRK2 aptamer HTS 83, DNMT1 inh 75, SUMO1-SIM PPI inactive, LMPTP block inactive, Scp-1 conf 68, Scp-1 MG ctr inactive, Scp-1 Tm shift 6.2, DNMT1 inh conf inactive and Beacon interf inactive.
Screening COc1ccccc1NC(=O)COC(=O)c1ccc2c(c1)OCCO2 returned STEP inh inactive, Scp1 inh inactive, GRK2 aptamer HTS inactive, DNMT1 inh inactive, SUMO1-SIM PPI inactive and LMPTP block inactive.
For CC1(C)OC2CC3C4CC(F)C5=CC(=O)C=CC5(C)C4(F)C(O)CC3(C)C2(C(=O)CO)O1 (stereo not drawn) the results were STEP inh inactive, Scp1 inh inactive, GRK2 aptamer HTS inactive, DNMT1 inh inactive, SUMO1-SIM PPI inactive and LMPTP block inactive.
Screening Cc1c(NC(=O)c2ccc(Cl)nc2)cccc1-c1nc2cccnc2s1 returned STEP inh inactive, Scp1 inh inactive, GRK2 aptamer HTS inactive, DNMT1 inh inactive, SUMO1-SIM PPI inactive and LMPTP block inactive.
